Source: PubChem BioAssay AID504383 (The Scripps Research Institute Molecular Screening Center, 2011)
In all, about 2,500 compounds went through this assay and about 1,200 (48%) were called active. So high a share suggests a set chosen from earlier hits. The list shows a part of the results. A number with no mark means an inactive call.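 How the source made its calls: active means mean activation above the low control average plus 3 SD, as set in the primary screen (cut at about 12% in these data); inactive means the rest.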

What follows are molecules tested against Troponin I, cardiac muscle (Homo sapiens) + Troponin T, cardiac muscle (Homo sapiens) + Troponin C, slow skeletal and cardiac muscles (Homo sapiens) (UniProt P19429+P45379+P63316) (assay: cardiac RTF calcium sensitivity activators, confirmation, biochemical, IANBD-TnC fluorescence, triplicate (AID 504383;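 further: 0% = DMSO at 0.472 mM calcium and 100% = DMSO at 2.9 mM calcium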)). Details: IANBD-labeled cardiac RTF, Ca2+ sensitivity fluorescence; at 7.2 µM; active compounds read high; scaled from EC20 to saturating calcium; tested at EC20 calcium, 0.472 mM.
In short: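 material = labelled regulated thin filaments | probe or stimulus = Ca2+ 0.472 mM, EC20 level | dosing = single nominal compound dose of 7.2 µM | schedule = 15 min at 25 °C | signal = fluorescence intensity of labelled filaments | evaluation = fluorescence gain scaled between EC20 and EC100 calcium controls | benchmarks = low control EC20 calcium, high control EC100 calcium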

Structure (SMILES)	activation
CCN(CC)c1ccc(/C=c2\sc3nnc(-c4ccccc4Cl)n3c2=O)cc1	72.8% (active)
CCOc1ccc2ccccc2c1CNCCN1CCOCC1	27% (active)
CN(C)c1ccc(/C=C/C(=O)c2ccc3c(c2)OCO3)cc1	11%
O=C(Nc1ccc(F)cc1F)c1ccc(COc2c(F)c(F)cc(F)c2F)o1	4.6%
CN(C)c1ccc(/C=C/C(=O)c2c(O)c3ccccc3oc2=O)cc1	12.3% (active)
CCOc1ccc(C2C(C#N)=C(N)SC(N)=C2C#N)cc1OCC	51.3% (active)
COc1ccc(/C=C2\SC(=O)N(CCC(=O)N3CCN(C)CC3)C2=O)cc1	5.35%
O=C(C1=NN[C@@H]2C(=O)N(c3ccccc3C(F)(F)F)C(=O)[C@H]12)c1ccc2ccccc2n1	60.7% (active)
S=C(NCCCN1CCOCC1)Nc1ccc(-c2nc3ccccc3[nH]2)cc1	17% (active)
Cc1ccc(C(=O)COC(=O)C2CCC2)cc1	9.89%
C=CCn1c(SCC(=O)Nc2nccs2)nnc1-c1ccco1	7.96%
Cc1nn(Cc2c(F)c(F)c(F)c(F)c2F)c(C)c1NC(=O)c1nn(C)c(C)c1Br	9.42%
O=C(Nn1cnnc1)c1cc([N+](=O)[O-])cc([N+](=O)[O-])c1	11.3%
Cn1nc(NC(=O)C2CCC2C(=O)O)c2c(F)cccc21 (centres undefined)	52.9% (active)
O=C(COc1ccccc1Cl)N1CCN(c2ccccn2)CC1	10.9%
CCCNC(=O)Cn1c(=O)/c(=C/c2ccc(-c3ccc([N+](=O)[O-])cc3)o2)s/c1=C\C(=O)C(C)(C)C	29.9% (active)
O=C(Cn1cnc2c(cnn2-c2ccccc2)c1=O)Nc1ccc(S(=O)(=O)N2CCOCC2)cc1	31% (active)
O=C(c1cccc(F)c1)N1CCN(C(=O)c2cc(-c3ccc(Cl)cc3Cl)on2)CC1	3.41%
Cc1ccc(/C=C2\Oc3c(ccc(O)c3CN3CCN(CCO)CC3)C2=O)cc1	34.7% (active)
Cc1c(CN2CCCC(C)C2)c(O)n(CCO)c(=O)c1C#N (centres undefined)	11.9% (active)
Oc1[nH]c2ccc(Br)cc2c1N=Nc1ccc(F)cc1	22.7% (active)
COc1ccccc1NS(=O)(=O)c1ccccc1C#N	3.34%
Cc1c2ccccc2nc2c(F)c(NCCO)c(F)c(F)c12	159% (active)
Cc1cccc(/C=N/n2c(-c3ccncc3)n[nH]c2=S)c1	39.4% (active)

Structure (SMILES)	activation
COc1ccc(N2CCN(C(=O)Cn3nnc(-c4ccccc4N)n3)CC2)cc1	46.5% (active)
CCC(CC)c1nnc(NC(=O)/C=C/c2ccco2)s1	18.8% (active)
COC(=O)c1cc2c(cc1NC(=O)CSCCc1ccccn1)OCO2	7.4%
O=c1oc2ccccc2cc1-c1nc(-c2cccs2)cs1	7.53%
Cc1cc(NC(=O)CN2C(=O)[C@@H]3[C@H](C2=O)[C@@H]2C[C@H]3C(Br)C2Br)no1 (some centres undefined)	40% (active)
COc1ccccc1N=C1NC(=O)/C(=C/c2ccc(N(C)C)cc2)S1	10.9%
COc1cc(NC(=O)[C@@H]2CCCN2S(=O)(=O)c2cccc3cccnc23)cc(OC)c1OC	7.77%
CCC(C)(C)NC(=O)C(c1ccc(F)cc1)N(Cc1ccco1)C(=O)c1cnccn1 (centres undefined)	70.6% (active)
Cc1ccc(S(=O)(=O)NCCCCCC(=O)Nc2ccccc2C)cc1	34.1% (active)
Nc1c(C(=O)Nc2ccc(S(=O)(=O)N3CCCC3)cc2)sc2nc3ccc(OC(F)(F)F)cc3cc12	11.7% (active)
Cc1ccc2[nH]cc(/C=C/c3cc[n+](C)cc3)c2c1	6.68%
COc1ccc(N=C(N)N=C(N)N)c(OC)c1	7.88%
CCOC(=O)c1[nH]c2ccc(OCC)cc2c1CCCN1C(=O)c2ccccc2C1=O	156% (active)
COc1ccccc1N1C(C)=CC(=C(C#N)c2nc3ccccc3s2)C=C1C	11.1%
CCN1/C(=C/C=C2/SC(=Nc3cccc4ncccc34)N(C)C2=O)Sc2ccccc21	28.3% (active)
COc1ccc(C(=O)/C=C/c2cn(CC(O)CN3CCOCC3)c3ccccc23)cc1 (centres undefined)	21.6% (active)
Cc1cc(/C=C2\SC(=S)N(Cc3ccco3)C2=O)c(C)n1-c1ccccc1	17.4% (active)
O=C(Cc1nc2ccccc2[nH]c1=O)c1ccccc1	8.29%
CC(=O)Nc1cccc(C(=O)/C=C/c2ccc(N(C)C)cc2)c1	15.4% (active)
O=C(O)C1=C[C@H](c2ccccc2)C[C@H](OCc2ccc(CO)cc2)O1	1.76%
Cc1cc(C(=O)O)ccc1-c1ccc(/C=C2\SC(=O)N(CC(=O)Nc3ccc4c(c3)OCO4)C2=O)o1	11.4%
O=C(NCc1ccco1)c1cccc2c1C(=O)c1ccc(N3CCC(Cc4ccccc4)CC3)cc1S2(=O)=O	63.9% (active)
O=C1c2c(O)cc(O)cc2O[C@@]12c1c(cc(O)c3c1O[C@H](c1ccc(O)cc1)[C@@H](O)C3)O[C@@H]2c1ccc(O)cc1	5.77%
O=C(NC1CCCCC1)c1ccccc1NC(=S)NC(=O)C1CCC1	24.5% (active)

Structure (SMILES)	activation
Cc1cc([N+](=O)[O-])ccc1-c1ccc(/C=N/NC(=O)c2ccc(Br)o2)o1	7.92%
COc1ccc(C(=O)Cn2cnc3ccccc3c2=O)cc1OC	6.44%
COc1cc(/C=C(/C#N)C(=O)NCCCc2ccccc2)ccc1OCC(=O)O	11.5%
CCC(C)[C@H](NC(=O)N1CCC(C)CC1)C(=O)OC (some centres undefined)	11.1%
COC(=O)CCc1c(C)c(C(=O)c2cc(F)c(F)c(F)c2F)c2ccccn12	-2.54%
CC1(C)c2[nH]c3ccccc3c2C[C@H]2C(=O)N(Cc3ccc(F)cc3)C(=O)N21	6.36%
Cc1ccc(CC2C(=O)N(c3ccc(C)cc3)C(=O)C2C)cc1 (centres undefined)	7.76%
COCCN1C(=O)N[C@@H](c2cccc(C(F)(F)F)c2)C(C(=O)OC)=C1C	42.1% (active)
C/C(Cn1cnc([N+](=O)[O-])n1)=N\NC(=O)c1cccc(F)c1	8.55%
COC(=O)c1cc2c(=O)c3ccccc3oc2nc1/C=C/N(C)C	5.31%
Cn1nc([N+](=O)[O-])c(C(C#N)c2ccccn2)c(Cl)c1=O (centres undefined)	8.7%
Cc1nnc(NC(=O)CS(=O)(=O)Cc2ccccc2)s1	5.16%
COC(=O)CCCCCN1C(=O)/C(=C\c2ccncc2)SC1=S	4.31%
CCOc1ccc(N2C(=O)CC(SCc3nc4ccccc4[nH]3)C2=O)cc1 (centres undefined)	16.2% (active)
O=C(c1ccc(Nc2cccc(C(F)(F)F)c2)nc1)N1CCCC1	168% (active)
Cc1ccc(/C=C2\CCC3=C2OC(N)=C(C#N)C3c2ccc(C)cc2)cc1 (centres undefined)	11%
O=C(CSc1nc2ncc(Br)cc2[nH]1)c1cccc([N+](=O)[O-])c1	64% (active)
CCN(CC)c1ccc(/C=C(/C#N)C(=O)NCc2ccccc2)o1	3.76%
Clc1ccc(-c2cn3nc4c(nc3n2)CCCC4)cc1	9.46%
Cc1ccccc1NC(=O)c1nnn(-c2ccc3c(c2)OCCO3)c1N	5.33%
COc1ccc(OC)c(NC(=O)NCCc2cccc(Cl)c2)c1	5.54%
CC1=CC(=C(C#N)C#N)C=C(C)N1Cc1ccc(Cl)cc1	52.2% (active)
O=C1c2ccccc2-c2onc3c(N4CCN(CCO)CC4)cc(N4CCN(C(=O)c5ccco5)CC4)c1c23	7.32%
Cc1c2ccccc2nc2c(F)c(N(C)C)c(F)c(F)c12	19.2% (active)

Structure (SMILES)	activation
COc1ccc(Nc2cc(C)nc3ccc(OC)cc23)cc1	4.34%
O=C(C1=C(O)C(=O)N(c2nccs2)C1c1ccccc1)c1cc2ccccc2o1 (centres undefined)	5.32%
S=C(Nc1ccc(N2CCOCC2)cc1)Nc1ccc2nc(-c3ccco3)c(-c3ccco3)nc2c1	43.1% (active)
CC(C(=O)NNS(=O)(=O)c1cccc(C(F)(F)F)c1)n1nnc(N2CCOCC2)n1 (centres undefined)	5.72%
COc1ccc(OC)c(/C=C/c2nc3ccccc3[nH]c2=O)c1	6.55%
Cc1onc(-c2ccccc2Cl)c1C(=O)N(Cc1ccc(N(C)C)cc1)C(C)C	12% (active)
O=C(Cn1c(C(F)(F)F)nc2ccccc21)NCCN1CCCC1	-3.29%
O=C1c2cccc3cccc(c23)C(=O)N1CC1CCN(S(=O)(=O)c2ccc(F)cc2)CC1	134% (active)
N#C/C(=C/c1ccc(N2CCCCCC2)o1)c1ccc(Cl)cc1	38.8% (active)
CN(C)/C=C1\C=C2C(=O)c3ccccc3N2C1=O	87.3% (active)
CCn1nc(-c2ccccc2)c2nc3ccccc3nc21	26.2% (active)
O=C(CNC(=O)C12CC3CC(CC(C3)C1)C2)OCC(=O)N1CCCCC1	11.6%
COc1cc(OC)c(C(=O)OC(C)C(=O)Nc2cccc(C(F)(F)F)c2)cc1OC (centres undefined)	32.5% (active)
COC(=O)CCN(C(=O)c1ccc([N+](=O)[O-])cc1)c1ccccn1	19.7% (active)
Nc1nc2ccccc2n1CCOc1ccc(Br)cc1	12.1% (active)
N#CC(C#N)=C1C=C2C=C(N3CCOCC3)CCC2CC1 (centres undefined)	-1.16%
CSCC(C)N1CCC(n2nccc2NC(=O)CCCc2ccccc2)CC1 (centres undefined)	162% (active)
Cc1ccc(NC(=O)CN(C)C(=O)COC(=O)COc2ccc(C#N)cc2)cc1	3.65%
N#C/C(=C\c1c[nH]c2ccccc12)C(=O)Nc1ncc(Cc2ccc(Cl)cc2Cl)s1	30.3% (active)
COc1ccc(/C=N/N=C2/CC(C)(C)Cc3n[nH]c(=O)cc32)cc1	955% (active)
S=C(Nc1cc(Cl)ccc1Oc1ccccc1)N1CCN(c2ccccn2)CC1	102% (active)
O=C(Cn1cc(/C=N/NC(=O)c2cccc3ccccc23)c2ccccc21)Nc1ccc(F)cc1	56.1% (active)
